Results gathered from unrelated publications.
Target: MAP/microtubule affinity-regulating kinase 3 (MARK3, Homo sapiens, UniProt P27448)

CN1CCN(C(=O)c2ccc(NC(=O)Nc3ccc(N(C)c4ccnc(Nc5ccc(CS(C)(=O)=O)cc5)n4)cc3)cc2)CC1  remaining binding (binding; 1 µM): 43%
CO[C@@H]1[C@H](N(C)C(=O)c2ccccc2)C[C@H]2O[C@]1(C)n1c3ccccc3c3c4c(c5c6ccccc6n2c5c31)C(=O)NC4  inhibition (enzyme activity, inhibitor; 1 µM): 95%
C1=C/COCc2cc(ccc2OCCN2CCCC2)Nc2nccc(n2)-c2cccc(c2)COC/1  remaining binding (binding; 0.1 µM): 100%
COc1ccc2oc(-c3ccc4nc(N)oc4c3)c/c(=N\c3ccccc3NC(=O)CCN)c2c1  remaining binding (binding; 1 µM): 104%
CC(C)S(=O)(=O)c1ccc2nccc(Nc3ccc4sc(C5CCCC5)nc4c3)c2c1  activity vs control (enzyme activity, inhibitor; 1 µM): 120%
CCCCC(=O)Nc1ccc(-c2ccc3ncn(CCC)c(=O)c3c2)cn1  remaining binding (binding, competition with immobilised ligand; 0.5 µM): 91%
C#Cc1cnc(Nc2ccnc(CO)c2)nc1Nc1ccccc1S(C)(=O)=NC#N (centres unmarked)  remaining signal (cell-free assay; 1 µM): 42%
Cc1cc(O)c(-c2ccc([C@@H](C)CN(C)C)cc2)c2c1[nH]c(=O)c1sccc12  inhibition (enzyme activity, inhibitor; 0.1 µM): -0.763%
Cc1ccc(NC(=O)c2ccnc(C(F)(F)F)c2)cc1-c1cc(OCCO)nc(N2CCOCC2)c1  remaining binding (binding; 1 µM): 97%
CC#CC(=O)N1CCC[C@H]1c1nc(-c2ccc(C(=O)Nc3ccccn3)cc2)c2c(N)nccn12  inhibition (enzyme activity, inhibitor; 1 µM): 0%
N#Cc1ccc(NC(=O)Nc2ccccc2)cc1  remaining binding (cell-free assay, competition with immobilised ligand; 25 µM): 78%
